We go through 1 compound from ChEMBL document CHEMBL4428060 (J Med Chem, 2016).

The structures appear in SMILES notation. pEC50, pKi: −log10 of the molar value. Active and inactive are the calls of the source. The rule behind the calls is not given here. Bounds are passed on as bounds.

Series [1] in a line: Metabolic stability in mouse liver microsomes assessed as compound remaining at 10 uM measured for 1 hr in presence of NADPH by LC/MS/MS analysis. The series is classed as ADME, Microsome. The settings on record: read-out: Stability. Summed up:
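Mouse liver microsomes 0.5 mg/mL in 100 mM potassium phosphate, pH 7.4, with NADPH regenerating system; compound 10 μM final. Testosterone as phase I positive control. Disappearance over time by LC/MS/MS; triplicate sampling.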

The target in series [2] is Mu-type opioid receptor (Homo sapiens) (UniProt P35372). The experiment in a line: Binding affinity to mu opioid receptor (unknown origin) at 10 uM.
The target of series [3] is Kappa-type opioid receptor (Homo sapiens) (UniProt P41145). Kind of series: Binding affinity to kappa opioid receptor (unknown origin) at 10 uM.
Series [4] in a line: Toxicity in Long-Evans rat assessed as induction of conditioned place preference at 15 mg/kg, ip. It counts as organism-based. The settings on record: in vivo. An outline of the steps:
(§1)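 Rat CPP in 3-chamber apparatus; animals with preconditioning bias ≥200 s excluded. Alternating conditioning: oxycodone 3 mg/kg i.p. ×2 and saline ×2, counterbalanced, 40 min confinement; pretreatment saline or 5, 15 mg/kg i.p. 15 min before oxycodone. Home-cage oxycodone 3 mg/kg i.p. twice daily for four days. Drug-alone group: 15 mg/kg paired versus saline. Test 24 h later, 15 min; score = drug- minus saline-paired time; one-way ANOVA.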

In series [5] the target is Delta-type opioid receptor (Homo sapiens) (UniProt P41143). The experiment in a line: Binding affinity to delta opioid receptor (unknown origin) at 10 uM.
Series [6] in a line: Toxicity in C57BL/6J mouse assessed as effect on basal locomotor activity at 5 to 15 mg/kg, ip measured every 20 mins for 2 hrs on day 1. It counts as organism-based. The settings on record: in vivo.
Series [7] deals with Mus musculus. Kind of series: Protection against oxycodone-induced hyperactivity in C57BL/6J mouse at 5 and 15 mg/kg, ip on day 1 followed by 5 and 15 mg/kg, ip pre-treated 15 mins before oxycodone challenge on day 2. It counts as functional, organism-based.
The target of a further series is T1, D(4) dopamine receptor (Homo sapiens, UniProt P21917).
T1 sequence (P21917 whole entry): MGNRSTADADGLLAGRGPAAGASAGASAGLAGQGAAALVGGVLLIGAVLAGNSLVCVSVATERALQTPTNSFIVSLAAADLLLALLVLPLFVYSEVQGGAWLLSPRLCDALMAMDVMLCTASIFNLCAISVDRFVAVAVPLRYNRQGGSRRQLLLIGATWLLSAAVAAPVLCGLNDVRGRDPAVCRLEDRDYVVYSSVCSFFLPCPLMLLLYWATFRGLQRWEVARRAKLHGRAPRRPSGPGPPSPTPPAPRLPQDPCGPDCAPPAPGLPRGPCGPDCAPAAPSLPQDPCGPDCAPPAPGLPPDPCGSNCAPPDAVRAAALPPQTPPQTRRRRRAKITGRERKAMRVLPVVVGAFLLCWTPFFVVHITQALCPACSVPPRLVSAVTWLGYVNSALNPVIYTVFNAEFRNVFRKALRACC
The experiment in a line: Displacement of [3H]N-methylspiperone from human dopamine D4.4 receptor expressed in HEK293 cell membranes incubated for 1 hr by liquid scintillation counting analysis. Summed up:
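Membranes from HEK293 cells stably expressing human D2LR, D3R or D4.4R, 10 μg protein (D2LR, D3R) or 20 μg (D4.4R) per tube, in EBSS pH 7.4 with 0.2 mM sodium metabisulfite. [3H]N-methylspiperone 0.4 nM final. 13 half-log dilutions, 100 μM–100 pM or 10 μM–10 pM final. 10 μM butaclamol defined nonspecific binding. Triplicates, 1 h at room temperature, GF/B filtration. Ki by Cheng-Prusoff from IC50, at least three independent experiments.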

The subject of series [8] is Mus musculus. The experiment in a line: Protection against oxycodone-induced locomotor sensitization in C57BL/6J mouse at 5 and 15 mg/kg, ip on day 1 followed by 5 and 15 mg/kg, ip pre-treated 15 mins before oxycodone challenge on day 2. The series is classed as functional, organism-based.
The subject of a further series is Rattus norvegicus. Kind of series: Protection against oxycodone-induced conditioned place preference in ip dosed Long-Evans rat pretreated with compound 15 mins prior to oxycodone injection. It counts as functional, organism-based. Summed up:
as §1

The subject of series [9] is Mus musculus. The experiment in a line: Protection against oxycodone prime-induced locomotor sensitization in C57BL/6J mouse at 5 and 15 mg/kg, ip on day 1 followed by 5 and 15 mg/kg, ip pre-treated 15 mins before oxycodone challenge on day 2 followed by 72 hrs drug withdrawal before 4 mg/kg oxycodone injection on day 9. It counts as functional, organism-based.
A further series deals with D(3) dopamine receptor (Homo sapiens, UniProt P35462). Kind of series: Agonist activity at human dopamine D3 receptor expressed in CHO cells assessed as stimulation of mitogenesis incubated for 16 hrs in presence of [3H]thymidine by scintillation spectrometric analysis. It counts as cell-based. Also on record: concentration or dose not given beside the values.
Chain of D(3) dopamine receptor (P35462 whole entry): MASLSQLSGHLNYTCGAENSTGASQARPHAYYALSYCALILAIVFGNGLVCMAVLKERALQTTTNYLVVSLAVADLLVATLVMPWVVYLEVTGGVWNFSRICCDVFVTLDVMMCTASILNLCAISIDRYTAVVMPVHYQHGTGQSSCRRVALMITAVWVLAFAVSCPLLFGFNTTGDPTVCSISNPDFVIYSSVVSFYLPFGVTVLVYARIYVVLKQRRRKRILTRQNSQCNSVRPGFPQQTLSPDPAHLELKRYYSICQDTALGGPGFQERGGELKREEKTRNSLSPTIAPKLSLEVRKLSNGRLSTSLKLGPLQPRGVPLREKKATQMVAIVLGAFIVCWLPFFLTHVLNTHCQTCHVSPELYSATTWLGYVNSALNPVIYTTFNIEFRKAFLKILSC

Chain of Mu-type opioid receptor (Homo sapiens) (P35372 whole entry): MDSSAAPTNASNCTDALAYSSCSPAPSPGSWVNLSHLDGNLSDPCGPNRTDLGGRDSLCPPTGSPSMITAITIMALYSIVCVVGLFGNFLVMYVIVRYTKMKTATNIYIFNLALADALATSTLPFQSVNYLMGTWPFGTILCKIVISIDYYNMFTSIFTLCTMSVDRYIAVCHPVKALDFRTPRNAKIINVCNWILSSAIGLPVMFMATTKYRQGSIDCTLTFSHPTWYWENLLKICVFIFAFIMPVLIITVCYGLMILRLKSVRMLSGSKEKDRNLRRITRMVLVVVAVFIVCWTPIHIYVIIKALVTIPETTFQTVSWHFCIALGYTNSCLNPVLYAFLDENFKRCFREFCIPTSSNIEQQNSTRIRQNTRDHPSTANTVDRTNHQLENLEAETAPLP
Chain of Kappa-type opioid receptor (Homo sapiens) (P41145 whole entry): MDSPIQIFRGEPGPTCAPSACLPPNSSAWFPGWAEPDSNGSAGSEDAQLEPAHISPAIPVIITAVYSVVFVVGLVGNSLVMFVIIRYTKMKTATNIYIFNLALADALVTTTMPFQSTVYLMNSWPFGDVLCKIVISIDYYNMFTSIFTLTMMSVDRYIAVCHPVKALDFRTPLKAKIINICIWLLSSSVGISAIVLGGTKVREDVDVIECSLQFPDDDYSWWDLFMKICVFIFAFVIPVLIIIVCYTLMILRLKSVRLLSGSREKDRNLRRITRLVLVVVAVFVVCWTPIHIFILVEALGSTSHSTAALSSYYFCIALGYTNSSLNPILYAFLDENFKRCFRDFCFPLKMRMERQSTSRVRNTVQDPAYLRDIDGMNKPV
Chain of Delta-type opioid receptor (Homo sapiens) (P41143 whole entry): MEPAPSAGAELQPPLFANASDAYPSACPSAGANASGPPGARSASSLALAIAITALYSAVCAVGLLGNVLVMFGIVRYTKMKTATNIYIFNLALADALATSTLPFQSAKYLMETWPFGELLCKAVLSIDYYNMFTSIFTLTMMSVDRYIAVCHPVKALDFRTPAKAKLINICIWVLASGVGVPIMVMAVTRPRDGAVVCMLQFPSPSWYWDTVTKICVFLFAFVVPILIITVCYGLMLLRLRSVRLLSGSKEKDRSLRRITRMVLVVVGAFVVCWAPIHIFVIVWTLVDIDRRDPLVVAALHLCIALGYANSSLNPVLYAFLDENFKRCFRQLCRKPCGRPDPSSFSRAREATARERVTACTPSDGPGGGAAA

As to `CCc1cc(Cl)c(OC)c(N2CCN(CC(O)CCNC(=O)c3cc4ccccc4[nH]3)CC2)c1` (stereo not drawn), the remaining at 1 h, 10 µM in series [1] was greater than 80%. The result in series [2], in [3] and in series [5] was inactive. Also, the Activity result was “Non-Toxic” in series [4], “Non-Toxic” in series [6], “Dose-dependent effect” with Rattus norvegicus and 6.7% on D(3) dopamine receptor. The result in the series with Mus musculus [7], in the series with Mus musculus [8] and with Mus musculus [9] was Active. The compound also gave a pKi at D(4) dopamine receptor of 4.86. The negative logarithm of the EC50 (pEC50) at D(3) dopamine receptor was less than 5.08.

As a reminder, the pKi is the negative decadic logarithm of the Ki, by convention in mol/L. Broadly, the pEC50 is the negative decadic logarithm of the EC50, by convention in mol/L.
